# An excerpt weighted towards active compounds, which were near 2% of everything screened.
# IMP-1 inh = inhibitors of Pseudomonas aeruginosa IMP-1 metallo-beta-lactamase; purified IMP-1, nitrocefin hydrolysis, epi-absorbance fluorescence; inhibition, % at 5.6 µM; actives 0.45% (n = 290,000); AID 1556;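 active means inhibition above the mean plus 3 SD of all compounds in the same screening run, cut at about 4.5% in these data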
#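 system = purified recombinant IMP-1 beta-lactamase | amount = 0.2 nM IMP-1, as dispensed | medium = HEPES buffer pH 7.1 with ZnSO4 and Brij 35 | times = 25 °C, 15 min preincubation, 25 min reaction | detection = plate fluorescence quenching by hydrolysis product, ex 480/em 530 nm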
# VIM-2 inh = inhibitors of Pseudomonas aeruginosa VIM-2 metallo-beta-lactamase. inhibition, % at 5.6 µM. purified VIM-2, nitrocefin hydrolysis, epi-absorbance fluorescence. actives 0.89% (n = 290,000);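 active means inhibition above the mean of all tested compounds plus 3 SD, cutoff set per screening run, cut at about 7.5% in these data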;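 further: red hydrolysis product quenches plate fluorescence so inhibitors raise well fluorescence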
# PvdQ inh = blocks Pseudomonas aeruginosa PvdQ acylase activity. inhibition, % at 10 µM. purified PvdQ acylase, fluorescence plate reader. actives 0.063% (n = 340,000); in the data active means inhibition above about 30%, passing the limit was not always enough
# ATG4B inhibitor = ATG4B (human) cysteine protease inhibition | inhibition, % at 8.33 µM | ATG4B cleavage of LC3-PLA2, NBD-HPC fluorescence, 1 h | actives 0.51% (n = 340,000) | AID 504462 | Q9Y4P1; in the data active means inhibition above about 40%
# Target sequence (Q9Y4P1 whole entry, looked up): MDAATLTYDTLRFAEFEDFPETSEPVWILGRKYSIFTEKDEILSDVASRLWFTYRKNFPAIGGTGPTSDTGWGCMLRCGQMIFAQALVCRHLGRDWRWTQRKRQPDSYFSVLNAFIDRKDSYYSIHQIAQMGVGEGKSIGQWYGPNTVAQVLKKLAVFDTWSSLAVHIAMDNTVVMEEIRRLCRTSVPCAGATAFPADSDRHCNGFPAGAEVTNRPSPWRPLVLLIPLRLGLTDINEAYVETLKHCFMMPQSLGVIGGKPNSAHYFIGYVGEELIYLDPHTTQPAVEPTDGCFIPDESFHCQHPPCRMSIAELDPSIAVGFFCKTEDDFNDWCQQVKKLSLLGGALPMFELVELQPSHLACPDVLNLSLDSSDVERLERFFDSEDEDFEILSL
# HKDC1 inh = HKDC1 (human) hexokinase inhibition; recombinant HKDC1, G6PDH/diaphorase resazurin coupled fluorescence; inhibition, % at 20 µM; actives 0.16% (n = 340,000); AID 493160;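 active means inhibition above about 35% when tested at 20 µM, limit read from the data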
#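 Assay system: recombinant HKDC1 hexokinase; detection: coupled resazurin fluorescence, excitation 525 nm, emission 613 nm; benchmarks: DMSO-plus-enzyme-mix negative control, buffer-substituted positive control; compound dosing: single 20 µM dose; schedule: 90 min at room temperature in dark; also added: glucose plus 1 mM ATP as hexokinase substrates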
# MIN6 prolif = MIN6 beta-cell proliferation induction; MIN6 cells proliferation, ATPlite luminescence, 48 h; cells starved in 0.2% serum; 100% = growth in 10% serum; proliferation, % at 10 µM; actives 0.29% (n = 330,000);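 active means compounds whose signal lies at least 3.5 SD above the mean of all wells on their plate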
# HKDC1 act conf = HKDC1 (human) activation, single-dose confirmed. shares compounds with HKDC1 inh. recombinant HKDC1, G6PDH/diaphorase resazurin fluorescence; hits give low values. inhibition, % at 20 µM. actives 14% (n = 740);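 active means inhibition at or below a set negative limit, negative inhibition meaning the enzyme was activated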
# ATG4B conf = ATG4B (human) inhibition, single-dose confirmed | shares compounds with ATG4B inhibitor | AID 504757 | ATG4B protease fluorescent substrate cleavage assay | inhibition, % at 8.33 µM | actives 92% (n = 320); in the data active means inhibition above about 39%
# PLA2 ctr = inhibits human PLA2, flagging false ATG4B inhibitors | shares compounds with ATG4B inhibitor | purified PLA2, NBD-C6-HPC fluorescence, 45 min | inhibition, % at 8.33 µM | actives 66% (n = 1,600); in the data active means inhibition above about 50%
# Target sequence (P04054 whole entry, looked up): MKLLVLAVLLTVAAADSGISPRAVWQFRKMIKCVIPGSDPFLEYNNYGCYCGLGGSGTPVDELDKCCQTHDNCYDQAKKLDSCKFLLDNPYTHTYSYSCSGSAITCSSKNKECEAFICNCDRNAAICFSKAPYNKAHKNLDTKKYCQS
# A number is an active result; 0 = inactive; - = no result given.
SMILES,IMP-1 inh,VIM-2 inh,PvdQ inh,ATG4B inhibitor,HKDC1 inh,MIN6 prolif,HKDC1 act conf,others
CC1(C)CC(NCCN2CCN(C3=CC(=C(C#N)C#N)CC(C)(C)C3)CC2)=CC(=C(C#N)C#N)C1,0,0,0,0,0,0,-,
O=C(O)c1ccc(-c2ccc(/C=c3/sc4nc5ccccc5n4c3=O)o2)cc1Cl,0,0,0,50,45,0,0,ATG4B conf=82;PLA2 ctr=0
O=C(CCNC(=O)C1CCN(S(=O)(=O)c2ccc(F)cc2)CC1)Nc1ccccc1,0,0,0,0,0,0,-,
O=C1C(=C(I)I)c2ccccc2-c2ccccc21,-,-,0,61,61,-,0,ATG4B conf=57;PLA2 ctr=0
C/C(=N\NC(=O)c1c(C)nc2ccccn12)c1ccc(O)cc1O,0,0,0,0,0,0,0,
CCCc1nc2c(c(=O)c3ccccc3n2C)c(=O)n1-c1ccc(F)cc1,0,0,0,0,51,0,0,
O=C1c2ccccc2C(=O)N1Cc1ccco1,0,0,0,0,0,0,-,
O=C(NCCc1nnc2ccc(NCc3ccc(F)cc3)nn12)c1ccccc1,0,0,0,0,0,0,-,
COc1ccc(C(=O)/C=C/Sc2nc3ccccc3o2)cc1,0,0,0,0,37.9,0,0,
COc1cc(N=c2ssnc2Cl)cc(OC)c1OC,0,0,0,0,0,0,-46,
CN(C)CC1CCC/C(=C\c2ccc(OC(=O)c3ccc(Cl)cc3)cc2)C1=O (stereo not drawn),-,-,0,0,37,-,0,
CC1CCCN(C(=O)COC(=O)c2cc([N+](=O)[O-])ccc2N2CCOCC2)C1 (stereo not drawn),-,-,0,0,41.3,0,0,
Cc1cc(/C=C2\C(=N)N3N=C(c4ccco4)SC3=NC2=O)c(C)n1Cc1ccccc1,0,0,0,0,0,0,-,
Cc1oc(-c2cc(F)cc(F)c2)nc1CN1CCSCC1,0,0,0,0,0,0,-,
COc1cc(OC)c(OC)cc1CCC(C)NCCC(c1ccccc1)c1ccccc1 (stereo not drawn),0,0,0,0,81,0,0,
Cc1ccc(C(=O)OCn2ncc(Cl)c(Cl)c2=O)cc1,0,0,0,0,0,0,-,
N=C1/C(=C/c2coc3ccccc3c2=O)C(=O)N=C2SC(c3ccco3)=NN12,6.8,0,-,45,38,0,0,PLA2 ctr=0
COc1ccc(Cl)cc1C(=O)NC(=S)Nc1nc(C)cc(C)n1,-,-,0,0,0,0,-,
CC1=C(C)C(=O)N(c2ccc(C(=O)O)cc2)C1=O,0,0,0,0,0,0,-,
CCCCC(CC)CN=C(N)NC(N)=NCCCCCCN=C(N)NC(N)=NCC(CC)CCCC (stereo not drawn),-,-,0,69,42,0,0,ATG4B conf=0;PLA2 ctr=0
O=C(Nc1cc2cccc([N+](=O)[O-])c2oc1=O)c1cccs1,0,0,0,0,0,0,-,
O=C(CN1CCCC1=O)NC1(C(F)(F)F)NC(=O)N(Cc2ccccc2)C1=O (stereo not drawn),0,0,0,0,0,0,-,
CCCCNC(=O)c1sc(=S)n2c1[nH]c(=O)c1ccccc12,0,0,0,45,38,0,0,PLA2 ctr=0
O=C(O)c1ccccc1NS(=O)(=O)c1ccc(N/N=C/c2cccc(O)c2O)c([N+](=O)[O-])c1,-,-,0,51,36,-,0,PLA2 ctr=53
CCCSc1ccc([C@@H]2[C@@H]3C(=O)N(C)C(=O)[C@@H]3[C@]3(C(=O)OC)CCCN23)cc1OC,-,-,0,0,0,0,-,
SMILES,IMP-1 inh,VIM-2 inh,PvdQ inh,ATG4B inhibitor,HKDC1 inh,MIN6 prolif,HKDC1 act conf,others
COc1cc(NC(=O)c2ccccc2)c(C)cc1NC(=O)CC(CC(=O)O)c1ccccc1 (stereo not drawn),0,0,0,0,0,0,-,
COc1ccc(CC(C)CC(=O)NCCc2ccc(OC)c(OC)c2)cc1 (stereo not drawn),0,0,0,0,0,0,-,
O=C(O)/C=C/c1ccc([N+](=O)[O-])o1,0,0,0,0,0,0,-,
CCOC(=O)/C=C(\C)Sc1cc(O)c2ccccc2c1O,0,0,0,0,57,-,0,
O=C(O)C(Cc1ccccc1)N1C(=O)/C(=C/C=C/c2ccco2)SC1=S (stereo not drawn),0,0,0,69,37,-,0,PLA2 ctr=59
CCn1c(=O)n(CC)c2cc(N3CCCC3)c(NC(=O)c3ccccc3OC)cc21,0,0,0,0,0,0,0,
CCOC(=O)N1CCC(N2C(=O)c3ccc(C(=O)Nc4cccc(OC)c4)cc3C2=O)CC1,0,0,0,0,0,0,-,
O=C(Nc1ccc(S(=O)(=O)Nc2ncccn2)cc1)c1ccc2ncsc2c1,0,0,0,0,0,0,0,
CCOc1ccc(C(=O)Nc2ccc(N3CCN(C(=O)c4ccco4)CC3)cc2)cc1Br,-,-,0,0,0,-,-,
O=C(NCCCN1CCCCC1)c1ccc2c(c1)NC(=O)c1ccccc1S2,0,0,0,0,0,0,-,
CC(C)(C)c1ccc(/C=N/n2cnnc2)cc1,0,0,0,0,0,0,-,
Cc1oc2c(C)c3oc(=O)c(CCC(=O)NCCCN4CCOCC4)c(C)c3cc2c1C,0,0,0,0,0,0,-,
Cc1ccc(NC(=O)C2CCN(S(=O)(=O)c3c(C)noc3/C=C/c3ccco3)CC2)nc1,0,0,0,0,0,0,-,
O=C(O)c1cc(O)c2c(c1)[C@@H]([C@H]1c3cc(C(=O)O)cc(O)c3C(=O)c3c(O[C@@H]4O[C@H](CO)[C@@H](O)[C@H](O)[C@H]4O)cccc31)c1cccc(O[C@@H]3O[C@H](CO)[C@@H](O)[C@H](O)[C@H]3O)c1C2=O,-,-,-,47,80,0,0,PLA2 ctr=0
COc1ccc(-n2cccc2/C=C2\C(=N)N3N=C(c4ccco4)SC3=NC2=O)cc1,0,0,0,40,35,0,0,ATG4B conf=49;PLA2 ctr=0
CSc1ncccc1C(=O)N1CCCC(CCC(=O)NCc2ccc(F)c(F)c2)C1 (stereo not drawn),0,0,0,0,0,0,-,
O=C(CCl)N(c1ccc(Cl)cc1)c1c[nH]c2ccccc12,0,0,0,0,41,0,0,
CCOc1cccc(N)c1,-,-,0,0,0,0,-,
O=C(c1ccc2c(=O)n(Cc3ccccc3Cl)c(=S)[nH]c2c1)N1CCCC1,0,0,0,0,0,0,-,
